The source made the active and inactive calls. No cut-off for these calls is given here.

Test [1] concerns the target T1, Aldehyde dehydrogenase, mitochondrial (Homo sapiens) (UniProt P05091).
T1 sequence (whole entry): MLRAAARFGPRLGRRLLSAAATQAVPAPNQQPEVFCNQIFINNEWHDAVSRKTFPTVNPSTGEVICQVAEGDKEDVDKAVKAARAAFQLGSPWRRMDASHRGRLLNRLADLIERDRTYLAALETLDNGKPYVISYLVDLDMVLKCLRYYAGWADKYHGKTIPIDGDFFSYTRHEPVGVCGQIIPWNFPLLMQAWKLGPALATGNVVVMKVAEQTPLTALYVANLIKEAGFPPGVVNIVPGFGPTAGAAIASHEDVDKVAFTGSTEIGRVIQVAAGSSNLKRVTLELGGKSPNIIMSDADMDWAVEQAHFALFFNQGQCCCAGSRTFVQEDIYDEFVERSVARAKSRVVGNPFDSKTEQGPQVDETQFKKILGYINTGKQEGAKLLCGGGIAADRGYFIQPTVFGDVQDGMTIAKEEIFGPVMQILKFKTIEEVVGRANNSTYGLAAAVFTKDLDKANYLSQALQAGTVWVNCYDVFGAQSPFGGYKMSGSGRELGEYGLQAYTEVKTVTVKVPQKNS
Kind of test: Allosteric activation of recombinant human full-length ALDH2 (18 to 517 residues) expressed in Escherichia coli at 100 uM using acetaldehyde as substrate measured after 3 hrs in presence of NAD+ by […] relative to Alda-1. The procedure, abridged:
(§1)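 Read-out is absorbance at 450 nm, taken at room temperature. Starting concentrations are 5 mg/ml ALDH2, 25 mM acetaldehyde and 1 mM NAD+. Activity is the change in absorbance per minute (SlopeOD450). Maximum fold activation is calculated from ALDH2 activity with compound and corrected by the activity of the Alda-1 reference.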

For test [2], the system named is Rattus norvegicus. Kind of test: Protection against middle cerebral artery occlusion-induced Sprague-Dawley rat model of ischemic stroke-like event assessed as reduction in brain infarct size at 64 ug, icv pretreated for 5 mins followed by MCAO surgery for 2 hrs and subsequent reperfusion for 24 hrs by TCC staining based assay relative to control. The note with it: dose 64 µg; time 26.0833 hrs; 26.08 h. Type of test: functional. The arrangement: scale not given: the % may be the effect or the level left.

The target in test [3] is T2, Aldehyde dehydrogenase, mitochondrial (Homo sapiens, UniProt P05091).
T2 sequence (P05091 whole entry): T1 sequence (whole entry)
Kind of test: Allosteric activation of recombinant human full-length ALDH2 (18 to 517 residues) expressed in Escherichia coli using acetaldehyde as substrate measured after 3 hrs in presence of NAD+ by […]. In a few lines: as §1

The test system of test [4] is Rattus norvegicus. Kind of test: Protection against middle cerebral artery occlusion-induced Sprague-Dawley rat model of ischemic stroke-like event assessed as reduction in brain infarct size at 50 ug, icv pretreated for 5 mins followed by MCAO surgery for 2 hrs and subsequent reperfusion for 24 hrs by TCC staining based assay. It counts as functional, organism-based. To be noted: dose 50.0 µg, time 26.08333 hrs.

In the case of `COc1ccc(CN(C(C)=O)c2ccc(N3CCOCC3)c(C(=O)NCC(C)(C)O)c2)cc1F`, the “fold change (FC)” value in test [1] is “inactive”.

For the compound `COc1ccc(CNc2ccc(N3CCOCC3)c(C(=O)NCC(C)(C)O)c2)cc1F`, the fold change (FC) in test [1] (filed as activator) is 120%.

On to `CCCNC(=O)c1cc(NCc2ccc(OC)c(F)c2)ccc1N1CCOCC1`, for which the fold change (FC) in test [1] (filed as activator) was 97%.

The EC50 is the concentration that produces a half-maximal response. `COc1ccc(CNc2ccc(N3CCOCC3)c(C(=O)NCC3CC3)c2)cc1F`: the fold change (FC) in test [1] (filed as activator) came out at 104%. Besides, the Activity with Rattus norvegicus [2] came out at 70%. For the same compound, the EC50 in test [3] was determined as 17.9 µM.

For `COc1ccc(CNc2ccc(N3CCOCC3)c(C(=O)NCC(C)(C)F)c2)cc1F`, the fold change (FC) in test [1] (filed as activator) came to 101%.

On to `O=C(O)c1cc(NCc2ccc3c(c2)OCO3)ccc1N1CCOCC1`, for which, in test [1], the fold change (FC) was 23%.

In the case of `COc1ccc(CNc2ccc(N3CCOCC3)c(C(=O)NCC3CCC3)c2)cc1F`, the fold change (FC) in test [1] (filed as activator) amounted to 41%.

Take `CCOC(=O)c1cc(NCc2ccc3c(c2)OCO3)ccc1N1CCOCC1`: the fold change (FC) in test [1] (filed as activator) was determined as 64%.

In the case of `COc1ccc(CNc2ccc(N3CCOCC3)c(C(=O)NCC3CCCCC3)c2)cc1F`, the fold change (FC) in test [1] (filed as activator) was found to be 80%.

Regarding `COc1ccc(CNc2ccc(N3CCOCC3)c(C(=O)NCC(C)C)c2)cc1F`, in test [1] (filed as activator), the fold change (FC) is 92%.

As to `COc1ccc(CNc2ccc(N3CCCCC3)c(C(=O)NCC3CC3)c2)cc1F`, the “fold change (FC)” value in test [1] is “inactive”.

For `CCNC(=O)c1cc(NCc2ccc(OC)c(F)c2)ccc1N1CCOCC1`, the fold change (FC) in test [1] (filed as activator) came to 63%.

For the compound `O=C(NCc1ccc2c(c1)OCO2)c1c(Cl)cccc1Cl`, the EC50 in test [3] was 4.3 µM. Besides, the outcome in the test on Rattus norvegicus [4] was Active.

As to `O=C(O)c1cc(NCc2ccc(Cl)c(Cl)c2)ccc1N1CCOCC1`, the fold change (FC) in test [1] was determined as 9%.

Turning to `COc1ccc(CNc2cccc(C(=O)NCC3CC3)c2)cc1F`, the fold change (FC) in test [1] (filed as activator) is 56%.

Regarding `CNC(=O)c1cc(NCc2ccc(OC)c(F)c2)ccc1N1CCOCC1`, in test [1] (filed as activator), the fold change (FC) is 52%.

Consider `Clc1cc(NCc2ccc3c(c2)OCO3)ccc1N1CCOCC1`, for which the “fold change (FC)” value in test [1] was “inactive”.

In the case of `COc1ccc(CNc2ccc(N3CCOCC3)c(C(=O)NCC3CCCC3)c2)cc1F`, in test [1] (filed as activator), the fold change (FC) was 51%.

Turning to `COc1ccc(CN(C(C)=O)c2ccc(N3CCOCC3)c(C(=O)NCC3(O)CC3)c2)cc1F`, the “fold change (FC)” value in test [1] is “inactive”.

`COc1ccc(CNc2ccc(N3CCOCC3)c(C(=O)NCC3(O)CC3)c2)cc1F`: in test [1] (filed as activator), the fold change (FC) is 97%.

For `COc1ccc(CNc2ccc(N3CCOCC3)c(C(=O)NC3CC3)c2)cc1F`, the fold change (FC) in test [1] (filed as activator) amounted to 94%.

On to `O=C(CCC(=O)OCC(=O)c1ccccc1Cl)Nc1ccc(Cl)cc1`, for which the fold change (FC) in test [1] came to 6%.

Turning to `COc1ccc(C(=O)Nc2ccc(N3CCOCC3)c(C(=O)NCC3CC3)c2)cc1F`, in test [1], the “fold change (FC)” value was “inactive”.

In the case of `COc1ccc(CNc2ccc(C3CCOCC3)c(C(=O)NCC3CC3)c2)cc1F`, the fold change (FC) in test [1] (filed as activator) was 53%.

Take `O=C(O)c1cc(NCc2ccc3c(c2)OCO3)ccc1Cl`: in test [1], the “fold change (FC)” value was “inactive”.

As to `COc1ccc(CNc2ccc(N3CCC(F)CC3)c(C(=O)NCC3CC3)c2)cc1F`, the “fold change (FC)” value in test [1] was “inactive”.

On to `Fc1ccc(NCc2ccc3c(c2)OCO3)cc1`, for which, in test [1], the “fold change (FC)” value was “inactive”.

Regarding `Clc1ccc(NCc2ccc3c(c2)OCO3)cc1Cl`, the “fold change (FC)” value in test [1] was “inactive”.

`COc1ccc(CNc2ccc(N3CCC(O)CC3)c(C(=O)NCC3CC3)c2)cc1F`: the fold change (FC) in test [1] (filed as activator) was determined as 80%.

Regarding `COc1ccc(CN(C)c2ccc(N3CCOCC3)c(C(=O)NCC3CC3)c2)cc1F`, the “fold change (FC)” value in test [1] is “inactive”.

On to `COc1ccc(CNc2ccc(-c3ccccc3)c(C(=O)NCC3CC3)c2)cc1F`, for which the fold change (FC) in test [1] was 3%.

`COc1ccc(CNc2ccc(N3CCC(F)(F)CC3)c(C(=O)NCC3CC3)c2)cc1F`: the fold change (FC) in test [1] came to 12%.

Take `COc1ccc(CNc2ccc(N3CCOCC3)c(C(=O)N3CCCCC3)c2)cc1F`: in test [1] (filed as activator), the fold change (FC) turned out to be 66%.

As to `COc1ccc(CNc2ccc(N3CCOCC3)c(C(=O)NCC(C)(C)C)c2)cc1F`, in test [1] (filed as activator), the fold change (FC) came out at 59%.

The values are drawn from ChEMBL document CHEMBL4706645, “The discovery of novel small molecule allosteric activators of aldehyde dehydrogenase 2” (Eur J Med Chem, 2021).
